Hits are enriched below; roughly 1.9% of the tested compounds scored in any of these assays.
STEP inh – blocks human striatal-enriched tyrosine phosphatase; hit rate 0.25% among 360,000; inhibition, % at 20 µM; recombinant STEP, OMFP fluorogenic substrate, fluorescence;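 active = inhibition at 20 µM, scaled per plate between control wells, above about 37%, limit read from the data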
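Assay system: isolated STEP enzyme. Buffer or medium: pH 6.0 Bis-Tris with DTT and Tween 20. Also added: fluorogenic phosphatase substrate OMFP at 25 µM final. Dosing: 20 µM, 1% DMSO. Timing: 20 min reaction, room temperature, in the dark. Measured by: fluorescence intensity, excitation 480 nm, emission 540 nm. Evaluation: normalized % inhibition.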
Scp-1 inhibitor – inhibitors of human Scp-1 phosphatase. hit rate 0.88% among 340,000. inhibition, % at 20 µM. Recombinant Scp1, phosphopeptide, malachite green phosphate absorbance;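 active = inhibition above about 50% at 20 µM, limit read from the data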
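System: SCP-1 catalytic domain; Reagent: Phospho 17-mer peptide substrate; Doses: one concentration, 20 µM, with 1.0% DMSO; Incubation: 45 min room-temperature reaction, 5 min colour, 30 min stabiliser; Signal: Phosphate-binding colour reagent, absorbance read at 630 nm.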
LMPTP inh – LMPTP (human) inhibition. P24666. recombinant LMPTP-A, OMFP fluorogenic substrate, fluorescence intensity. inhibition, % at 20 µM. hit rate 0.22% among 360,000. AID 651560;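 active = compounds that cut the enzyme signal by at least half of the control window in the single-dose screen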
Target sequence (P24666 whole entry, looked up): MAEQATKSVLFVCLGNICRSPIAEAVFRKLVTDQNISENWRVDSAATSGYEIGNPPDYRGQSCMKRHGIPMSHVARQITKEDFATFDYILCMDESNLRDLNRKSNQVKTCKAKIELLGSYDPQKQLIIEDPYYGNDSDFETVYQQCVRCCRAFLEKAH
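Test system: LMPTP-A phosphatase enzyme. Amount: LMPTP-A at 0.625 nM final in the reaction. Reagent: OMFP substrate, 400 µM final. Times: 50 min at room temperature. Signal: endpoint fluorescence intensity from OMFP dephosphorylation. Read-out basis: % inhibition. Benchmarks: no-enzyme and uninhibited controls.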
PP1 inh – counter-screen for PP5 inhibitors: inhibitors of human PP1-alpha; hit rate 0.9% among 320,000; inhibition, % at 6.7 µM; P62136; purified PP1alpha, OMFP fluorescence;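 active = inhibition above the mean inhibition of all tested compounds plus 3 SD, computed separately for each screening campaign, cut at about 15% in these data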
PP5 inh – inhibitors of human protein phosphatase 5 (PP5). hit rate 0.18% among 320,000. purified PP5c, OMFP substrate fluorescence. AID 1987. inhibition, % at 6.7 µM. P53041;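 active = inhibition above the campaign's mean inhibition across all tested compounds plus 3 SD, cut at about 9.5% in these data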
Target sequence (P53041 whole entry, looked up): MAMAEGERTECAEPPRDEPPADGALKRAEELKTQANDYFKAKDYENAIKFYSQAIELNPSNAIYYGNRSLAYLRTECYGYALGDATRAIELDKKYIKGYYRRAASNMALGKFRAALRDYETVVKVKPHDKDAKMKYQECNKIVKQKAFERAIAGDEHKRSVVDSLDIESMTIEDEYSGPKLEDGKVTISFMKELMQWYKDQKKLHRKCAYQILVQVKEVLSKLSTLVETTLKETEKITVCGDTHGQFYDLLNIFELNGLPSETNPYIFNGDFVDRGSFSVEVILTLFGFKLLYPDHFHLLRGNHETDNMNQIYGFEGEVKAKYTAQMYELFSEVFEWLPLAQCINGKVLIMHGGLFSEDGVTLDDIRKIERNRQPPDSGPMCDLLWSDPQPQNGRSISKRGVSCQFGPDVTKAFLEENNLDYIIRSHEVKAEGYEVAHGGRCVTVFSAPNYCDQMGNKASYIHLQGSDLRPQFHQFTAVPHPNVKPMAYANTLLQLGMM
Scp1 confirm – Scp-1 (human) inhibition, single-dose confirmed; hit rate 61% among 2,500; recombinant SCP-1 catalytic domain, phosphate release, malachite green absorbance; inhibition, % at 20 µM; shares compounds with Scp-1 inhibitor
Scp-1 MG ctr – counter-screen for Scp-1 inhibitors: colorimetric interference; shares compounds with Scp-1 inhibitor; Colorimetric interference counterscreen, malachite green absorbance 630 nm; apparent inhibition (interference), % at 20 µM; 2,500 tested, under 10 active;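 also: compounds added after enzyme reaction finished so only phosphate colour detection is probed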
Scp-1 Tm shift – Scp-1 (human) binding by thermal shift; shares compounds with Scp-1 inhibitor; Recombinant SCP1, Sypro Orange thermal shift Tm; thermal shift relative to vanadate control, % at 40 µM; hit rate 25% among 1,500; AID 540329;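 active = substances whose mean melting-temperature shift, as a percentage of the reference inhibitor's shift, reaches about 5.3%, limit read from the data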
A number is an active result; - = inactive; . = no result shown.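 The calls were made as follows, unless noted: active = inhibition of at least 30% at 20 µM; inactive = the rest.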

SMILES	STEP inh	Scp-1 inhibitor	LMPTP inh	PP1 inh	PP5 inh	Scp1 confirm	Scp-1 MG ctr	Scp-1 Tm shift
CCN(CC)c1ccc(NC(=O)CCS(=O)(=O)c2ccc(Br)cc2)c(C)c1	-	82	-	-	-	49	-	-
COc1ccc(/C=N/NC(=O)c2ccc(Br)o2)cc1Cn1cc([N+](=O)[O-])cn1	-	-	-	-	-	.	.	.
Cc1ccc2c(=O)c(C(=O)c3ccc(F)cc3)cn(CC(=O)NCc3ccco3)c2n1	-	60.5	-	-	-	51.6	-	-
Nc1cc(N)nc(SCC(=O)c2ccc3c(c2)NC(=O)CO3)n1	-	-	-	-	-	.	.	.
C[C@]12CCC3C(CC=C4C[C@@H](O)CC[C@@]43C)C1CCC2[C@]1(C)CCC(=O)O1 (stereo partly drawn)	-	58.4	-	-	-	-	-	.
COc1ccc(C(=O)/C=C/C(=O)N(Cc2ccccc2OC)C(C(=O)NC2CCCCC2)c2ccncc2)c(O)c1 (stereo not drawn)	-	-	-	-	-	.	.	.
Cc1c(C)c2ccc(OCC(=O)NCCCn3ccnc3)cc2oc1=O	-	-	-	-	-	.	.	.
Cc1cc(C)cc(NC(=O)CN2C(=O)COc3ccc(S(=O)(=O)N4CCCC4)cc32)c1	-	-	-	-	-	.	.	.
CCC(C(=O)N(C(C)C)C(C)C)c1ccccc1 (stereo not drawn)	-	-	-	-	-	.	.	.
O=C(COC(=O)c1cncc(Br)c1)NCc1ccco1	-	88	-	-	-	54	-	-
COc1ccc(CCn2c(C(C)C)nc3c(c(=O)c4ccccc4n3C)c2=O)cc1	-	58.5	-	-	-	-	-	.
O=C(NCc1ccco1)C1Cc2ccccc2CN1S(=O)(=O)c1ccccc1F (stereo not drawn)	-	70.0	-	-	-	77.3	-	7.5
Cc1cccc(OCC(=O)NCC(=O)N=Nc2c(O)[nH]c3ccc([N+](=O)[O-])cc23)c1	-	59	-	-	-	-	-	.
O=C(O)c1cc(-c2ccc(/C=C3\NC(=O)N(c4ccccc4)C3=O)o2)ccc1Cl	40.2	72.6	-	-	-	55.3	-	9.1
Cc1nc(Cl)sc1C(=O)Nc1ccc(F)cc1	-	-	-	.	.	.	.	.
Cc1nc(CNC(=O)c2ccccc2OC2CCN(S(C)(=O)=O)CC2)cs1	-	61	-	-	-	-	-	.
Cc1ccc2[nH]c3c(=O)n(CC(=O)NCc4ccco4)ncc3c2c1	-	52.0	-	-	-	-	-	.
CCc1ccc(NC(=O)Cn2cnc3c(=O)n(C)c(=O)n(C)c32)cc1	-	-	-	-	-	.	.	.
O=[N+]([O-])c1ccc(N2CCN(S(=O)(=O)c3ccccc3)CC2)cc1NCc1cccnc1	-	-	-	-	-	.	.	.
Cc1ccc(CC(=O)N/N=C/c2ccc(OC(=O)c3ccc([N+](=O)[O-])cc3)cc2)cc1	-	61	-	-	-	42	-	-
Cc1cc(N2CCN(c3ccc(C(F)(F)F)cc3[N+](=O)[O-])CC2)c2ccccc2n1	-	-	-	-	-	.	.	.
Cc1ccccc1NCC(=O)Nc1cc(S(=O)(=O)N2CCCCC2)ccc1C	-	-	-	-	-	.	.	.
Cc1cc(C(=O)NCc2ccc(C(=O)O)o2)c(C)o1	-	56.2	-	-	-	52.2	-	-
CC(=O)NC1=NC(=O)/C(=C/c2cc(C)n(-c3ccc(NC(C)=O)cc3)c2C)S1	-	-	-	-	-	.	.	.
Cc1c(C(=O)O)sc2nc(CSc3ncc(C(F)(F)F)cc3Cl)[nH]c(=O)c12	-	96.7	-	-	-	48.8	-	-
SMILES	STEP inh	Scp-1 inhibitor	LMPTP inh	PP1 inh	PP5 inh	Scp1 confirm	Scp-1 MG ctr	Scp-1 Tm shift
COC(=O)CN1C(=O)N/C(=C/c2ccc(OC)cc2)C1=O	-	-	-	-	-	.	.	.
Cc1cc(/C=N/Nc2ccc([N+](=O)[O-])cn2)c(C)n1-c1ccccc1	-	-	-	-	-	.	.	.
CC(=O)Nc1cc(-c2nn(C)c(=O)c3ccccc23)ccc1N1CCOCC1	-	-	-	-	-	.	.	.
COc1ccc(-n2c(SCCC#N)nnc2-c2cc(Cl)ccc2OC)cc1Cl	-	-	-	-	-	.	.	.
COc1cccc(NC(=O)C2CCCN(S(=O)(=O)c3cccc4cccnc34)C2)c1 (stereo not drawn)	-	86	-	-	-	-	-	.
CC1CCCCC1NC(=O)COC(=O)c1c2c(nc3ccccc13)/C(=C\c1ccco1)CC2 (stereo not drawn)	-	50.2	50.4	.	.	60.5	-	9.4
COc1cccc(C(=O)c2cn(CC(=O)NCc3ccco3)c3nc(C)ccc3c2=O)c1	-	62.1	-	-	-	66.3	-	-
CCCc1nc2sc3ccccc3c(=O)c2c(=O)n1Cc1ccc(OC)cc1	-	-	-	-	-	.	.	.
COc1ccc(C2OC(=O)CC2C(=O)NCc2ccc(C)cc2)cc1OC (stereo not drawn)	-	-	-	-	-	.	.	.
CN(C)c1ccc(/C=C2\C(=N)N3N=C(CC(=O)N4CCCC4)SC3=NC2=O)cc1Br	-	57.5	-	-	-	-	-	.
N#Cc1c(-c2ccco2)cc(-c2ccccc2)[nH]c1=O	-	-	-	-	-	.	.	.
CCC1=NN2C(=N)/C(=C\c3ccc(OCc4cc(=O)n5nc(CC)sc5n4)c(OC)c3)C(=O)N=C2S1	-	74.6	-	.	.	50.7	-	-
COc1ccccc1C(=O)NCC(=O)OC(C)C(=O)N1CCOCC1 (stereo not drawn)	-	60	-	-	-	-	-	.
O=C(C[n+]1ccccc1)c1ccc(-c2ccccc2)cc1	-	-	-	-	-	.	.	.
COCCCNC(=O)/C(C#N)=C/c1ccc(OCC(=O)O)c(OC)c1	-	57.1	-	-	-	60.4	-	7.5
O=C1NN(c2ccccc2)C(=O)/C1=C/c1ccc(-c2ccc(Cl)c(C(=O)O)c2)o1	-	69.7	-	.	.	62.3	-	13.8
Cc1nn(CC(=O)Nc2ccccc2)c(=O)c2ccccc12	-	70	-	-	-	-	-	.
Cc1ccc(NC(=O)CN2C(=O)N/C(=C\c3cccn3-c3cccc(C(=O)O)c3)C2=O)cc1	-	66.8	-	.	.	54.7	-	6.2
CCN(Cc1cc(=O)n2ccsc2n1)Cc1nc2ccccc2c(=O)[nH]1	-	-	-	-	-	.	.	.
CCCn1c(N)c(C(=O)CSc2nc(C)cs2)c(=O)[nH]c1=O	-	-	-	-	-	.	.	.
CCC(C(=O)NCc1ccc(F)cc1)n1nc(C)n2c(cc3occc32)c1=O (stereo not drawn)	-	-	-	-	-	.	.	.
O=C(CC(c1ccccc1)(c1ccccc1)c1ccccc1)N[C@@H](Cc1ccc(O)cc1)C(=O)O	-	-	-	-	-	.	.	.
O=C(Cn1c(C(=O)c2ccccc2)nc2ccccc21)c1ccc(Cl)cc1	-	-	-	.	.	.	.	.

Screens as filed in PubChem.
